According to ChEMBL document CHEMBL1123659, “2-Phenylindoles. Effect of N-benzylation on estrogen receptor affinity, estrogenic properties, and mammary tumor inhibiting activity” (J Med Chem, 1987):
Several values for one entry are separate records, joined by “and”; a condition that tells them apart may be missing. Equal values may be shown once.

Tests used:
[1] = target: T1, Estrogen receptor (Mus musculus) (UniProt O08537+P19785); test: Estrogenic activity as Uterus dry weight (mg)/body weight (g) *100 in mice at 25 ug
[2] = target: T1, Estrogen receptor (Mus musculus); test: Anti-estrogenic activity as Uterus dry weight (mg)/body weight (g) *100 in mice at 125 ug; type: functional, tissue-based
Method in brief: (§1)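 Immature mice, sc injection on three consecutive days of test compound together with a standard 0.4 µg estrone per animal and day. Dose per animal. Control animals got vehicle. Killed 24 h after the last injection. Uteri Bouin-fixed, cleaned, washed in alcoholic LiCl, dried at 100 °C for 24 h and weighed. Read-out is uterine dry weight (mg)/body weight (g) ×100, mean of 10 animals ± SD.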

[3] = target: T1, Estrogen receptor (Mus musculus); test: (§2) Estrogenic activity as Uterus dry weight (mg)/body weight (g) *100 in mice with 0.4 ug estrone; type: functional, tissue-based
Method in brief: (§3)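 Immature mice given 0.4 µg estrone per animal sc on three consecutive days. Control animals got vehicle. Killed 24 h after the last injection. Uteri fixed in Bouin, dried at 100 °C for 24 h and weighed. Result expressed as uterine dry weight (mg)/body weight (g) ×100, mean of 10 animals ± SD.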

[4] = target: T1, Estrogen receptor (Mus musculus); test: Estrogenic activity as Uterus dry weight (mg)/body weight (g) *100 in mice at 625 ug
[5] = target: T1, Estrogen receptor (Mus musculus); test: Anti-estrogenic activity as Uterus dry weight (mg)/body weight (g) *100 in mice at 25 ug; type: functional, tissue-based
Method in brief: as §1

[6] = target: T1, Estrogen receptor (Mus musculus); test: Anti-estrogenic activity as Uterus dry weight (mg)/body weight (g) *100 in mice at 5 ug; type: functional, tissue-based
Method in brief: as §1

[7] = target: T1, Estrogen receptor (Mus musculus); test: Percent inhibition of estrone-stimulated uterine growth in mice; type: functional; parameters: concentration or dose not given beside the values; conditions: concentration not given here
Method in brief: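 Mouse antiuterotrophic test. Immature mice injected sc on three consecutive days with 0.4 µg estrone plus increasing doses per animal of test compound. Dry uterine weight/body weight ×100 determined 24 h after the last injection, 10 animals per group. Inhibition (%) = 100 − [(E_S,T − E_V)/(E_S − E_V)] ×100, where E_S is estrone alone and E_V is vehicle. Significance by Mann-Whitney U-test.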

[8] = target: T1, Estrogen receptor (Mus musculus); test: as §2; type: functional, tissue-based; remark: listed apart in the source
Method in brief: as §3

[9] = target: T1, Estrogen receptor (Mus musculus); test: Anti-estrogenic activity as Uterus dry weight (mg)/body weight (g) *100 in mice at 1 ug; type: functional, tissue-based
Method in brief: as §1

[10] = target: T1, Estrogen receptor (Mus musculus); test: Estrogenic activity as Uterus dry weight (mg)/body weight (g) *100 in mice at 5 ug
[11] = target: Estrogen receptor (Bos taurus) (UniProt Q9XSB5+P49884); test: Relative binding affinity for the calf uterine estrogen receptor by 17-beta-[3H]-estradiol displacement.; type: protein assay
Method in brief: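 Calf uterine cytosol (105000g supernatant, 3 mg/mL protein final) in Tris-EDTA-NaN3 buffer, pH 7.5. Incubated with 5 nM 17β-[3H]estradiol and 10^-9–10^-5 M competitor for 18 h at 4 °C. Dextran-coated charcoal added for 90 min, then supernatant radioactivity counted. Nonspecific binding taken with 5 µM estradiol. RBA = molar ratio of estradiol to competitor at 50% displacement ×100.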

[12] = test system: MCF7; test: Effect on [3H]thymidine incorporation into estrogen receptor positive MCF-7 human breast carcinoma cells at 10e-7 M (ex 1); type: functional
Method in brief: (§4)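 MCF-7 cells kept in MEM with 5% charcoal-stripped newborn calf serum for two weeks. About 2×10^4 cells per well plated, then one day later exposed to compound in 0.1% ethanol. Ethanol-only controls. Medium changed on day 4. Three days later cells labelled with 1 µCi [3H]thymidine per well for 2 h. TCA-insoluble radioactivity per dish counted, mean of six dishes ± SD, expressed as % T/C.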

[13] = test system: MCF7; test: Effect on [3H]thymidine incorporation into estrogen receptor positive MCF-7 human breast carcinoma cells at 10e-6 M (ex 1); type: functional
Method in brief: as §4

[14] = target: T1, Estrogen receptor (Mus musculus); test: as §2; type: functional, tissue-based; remark: listed apart in the source
Method in brief: as §3

[15] = test system: MCF7; test: Effect on [3H]thymidine incorporation into estrogen receptor positive MCF-7 human breast carcinoma cells at 10e-7 M (experiment 2); type: functional
Method in brief: as §4

[16] = test system: MCF7; test: Effect on [3H]thymidine incorporation into estrogen receptor positive MCF-7 human breast carcinoma cells at 10e-6 M (ex 2); type: functional
Method in brief: as §4

[17] = test system: MCF7; test: Effect on [3H]-thymidine incorporation into estrogen receptor positive MCF-7 human breast carcinoma cells at 10e-6 M (exp 1); type: functional
Method in brief: as §4

[18] = test system: MCF7; test: Effect on [3H]-thymidine incorporation into estrogen receptor positive MCF-7 human breast carcinoma cells at 10e-7 M (ex 1); type: functional
Method in brief: as §4

[19] = target: T1, Estrogen receptor (Mus musculus); test: as §2; type: functional, tissue-based; remark: listed apart in the source
Method in brief: as §3

[20] = target: T1, Estrogen receptor (Mus musculus); test: Anti-estrogenic activity as Uterus dry weight (mg)/body weight (g) *100 in mice at 625 ug; type: functional, tissue-based
Method in brief: as §1

[21] = target: T1, Estrogen receptor (Mus musculus); test: Anti-estrogenic activity as Uterus dry weight (mg)/body weight (g) *100 in mice at 250 ug; type: functional, tissue-based
Method in brief: as §1

[22] = target: T1, Estrogen receptor (Mus musculus); test: Anti-estrogenic activity as Uterus dry weight (mg)/body weight (g) *100 in mice at 75 ug; type: functional, tissue-based
Method in brief: as §1

[23] = test system: MCF7; test: Effect on [3H]thymidine incorporation into estrogen receptor positive MCF-7 human breast carcinoma cells at 10e-7 M (ex 2)
[24] = test system: MDA-MB-231; test: Effect on [3H]thymidine incorporation into estrogen receptor negative MDA-MB 231 human breast carcinoma cells at 5*10e-6 M; type: functional
[25] = test system: MCF7; test: Effect on [3H]thymidine incorporation into estrogen receptor positive MCF-7 human breast carcinoma cells at 10e-5 M (ex 1); type: functional
Method in brief: as §4

[26] = test system: MDA-MB-231; test: Effect on [3H]thymidine incorporation into estrogen receptor negative MDA-MB 231 human breast carcinoma cells at 1*10e-5 M (ex 1); type: functional
[27] = test system: MCF7; test: Effect on [3H]thymidine incorporation into estrogen receptor positive MCF-7 human breast carcinoma cells at 10e-6 M (ex 2)
[28] = test system: MDA-MB-231; test: Effect on [3H]thymidine incorporation into estrogen receptor negative MDA-MB 231 human breast carcinoma cells at 1*10e-6 M; type: functional
[29] = in the assay text read “Estrogenic activity” for “Anti-estrogenic activity”

T1 sequence (O08537 whole entry, looked up): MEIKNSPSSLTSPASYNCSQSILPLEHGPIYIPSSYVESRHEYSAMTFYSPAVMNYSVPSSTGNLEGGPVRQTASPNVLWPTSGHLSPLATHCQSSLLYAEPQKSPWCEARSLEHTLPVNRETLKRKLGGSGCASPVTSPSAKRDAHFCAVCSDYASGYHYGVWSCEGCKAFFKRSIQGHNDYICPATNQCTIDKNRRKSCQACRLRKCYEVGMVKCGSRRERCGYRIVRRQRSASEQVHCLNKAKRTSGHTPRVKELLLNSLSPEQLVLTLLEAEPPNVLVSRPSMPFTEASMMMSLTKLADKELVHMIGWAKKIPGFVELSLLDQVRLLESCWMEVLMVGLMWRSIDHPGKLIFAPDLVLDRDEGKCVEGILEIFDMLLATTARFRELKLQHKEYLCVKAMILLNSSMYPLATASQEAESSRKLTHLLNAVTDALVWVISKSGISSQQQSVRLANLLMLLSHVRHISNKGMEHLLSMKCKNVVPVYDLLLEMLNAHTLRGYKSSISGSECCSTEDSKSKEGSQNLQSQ
T1 sequence (P19785 whole entry, looked up): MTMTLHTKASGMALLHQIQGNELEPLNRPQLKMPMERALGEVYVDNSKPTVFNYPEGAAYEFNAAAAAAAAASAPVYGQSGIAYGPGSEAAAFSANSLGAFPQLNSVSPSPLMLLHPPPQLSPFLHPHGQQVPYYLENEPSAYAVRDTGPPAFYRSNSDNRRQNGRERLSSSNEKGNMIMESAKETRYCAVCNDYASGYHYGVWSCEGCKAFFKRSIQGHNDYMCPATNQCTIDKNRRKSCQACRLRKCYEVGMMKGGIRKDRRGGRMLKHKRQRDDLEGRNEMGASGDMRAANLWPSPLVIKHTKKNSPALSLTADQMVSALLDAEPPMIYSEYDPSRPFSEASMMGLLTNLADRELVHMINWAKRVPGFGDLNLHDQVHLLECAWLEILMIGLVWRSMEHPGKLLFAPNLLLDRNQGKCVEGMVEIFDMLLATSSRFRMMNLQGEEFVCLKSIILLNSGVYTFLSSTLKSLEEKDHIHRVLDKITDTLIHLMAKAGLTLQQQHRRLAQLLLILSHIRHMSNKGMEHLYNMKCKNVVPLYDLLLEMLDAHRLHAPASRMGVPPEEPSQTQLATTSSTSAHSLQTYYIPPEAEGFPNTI

## COc1ccc(Cn2c(-c3ccc(OC(C)=O)cc3)c(C)c3cc(OC(C)=O)ccc32)cc1
[1]
  Activity: 14.7
[2]
  Activity: 40.1
[2]; [29]
  Activity: 30.9
[3]
  Activity: 52.2
[4]
  Activity: 45
[5]
  Activity: 46.8
[6]
  Activity: 47.4
[7]
  inhibition: 23%
[8]
  Activity: 47.8
[9]
  Activity: 47.1
[10]
  Activity: 14.3

## Cc1c(-c2ccc(O)cc2)n(CC2CCCCC2)c2ccc(O)cc12
[11]
  relative binding affinity (RBA): 5.2

## Cc1c(-c2ccc(O)cc2)n(Cc2ccccc2)c2ccc(O)cc12
[12]
  T/C: 20.3 ×10^4 per dish
[11]
  relative binding affinity (RBA): 16
[13]
  T/C: 17.4 ×10^4 per dish

## Cc1c(-c2ccc(O)cc2)n(Cc2ccccc2Cl)c2ccc(O)cc12
[11]
  relative binding affinity (RBA): 8.7

## CC(=O)Oc1ccc(-c2c(C)c3ccc(OC(C)=O)cc3n2Cc2ccccc2)cc1
[14]
  Activity: 48.2
[1]
  Activity: 17.1
[2]
  Activity: 44.6
[2]; [29]
  Activity: 32.4
[3]
  Activity: 46.5
[4]
  Activity: 32.6
[5]
  Activity: 52.1
[6]
  Activity: 50.4
[7]
  inhibition: 11%
[9]
  Activity: 54.2
[10]
  Activity: 12.3

## CC/C(=C(\c1ccccc1)c1ccc(OCCN(C)C)cc1)c1ccccc1 [TAMOXIFEN]
[15]
  T/C: 6.7 ×10^4 per dish and 10.8 ×10^4 per dish
[16]
  T/C: 5.3 ×10^4 per dish
[17]
  T/C: 2.2 ×10^4 per dish
[18]
  T/C: 4.5 ×10^4 per dish

## Cc1c(-c2ccc(O)cc2)n(-c2ccccc2)c2ccc(O)cc12
[11]
  relative binding affinity (RBA): 9

## CC(=O)Oc1ccc(-c2c(C)c3cc(OC(C)=O)ccc3n2Cc2ccc(C)cc2)cc1
[1]
  Activity: 20.3
[2]
  Activity: 36
[2]; [29]
  Activity: 32.9
[4]
  Activity: 40
[5]
  Activity: 42.5
[6]
  Activity: 46.3
[7]
  inhibition: 16% and < 35%
[8]
  Activity: 46.5 and 47.8
[9]
  Activity: 49.2
[10]
  Activity: 14.4

## Cc1c(-c2ccc(O)cc2)n(Cc2c(Cl)cccc2Cl)c2ccc(O)cc12
[11]
  relative binding affinity (RBA): 3.6

## Cc1c(-c2ccc(O)cc2)n(Cc2ccc(Cl)cc2)c2ccc(O)cc12
[11]
  relative binding affinity (RBA): 8

## Cc1c(-c2ccc(O)cc2)n(Cc2ccc(O)cc2)c2ccc(O)cc12
[11]
  relative binding affinity (RBA): 8

## Cc1c(-c2ccccc2)n(Cc2ccccc2)c2ccc(O)cc12
[11]
  relative binding affinity (RBA): 2.6

## Cc1ccc(Cn2c(-c3ccc(O)cc3)c(C)c3cc(O)ccc32)cc1
[11]
  relative binding affinity (RBA): 11

## CC(=O)Oc1ccc(-c2c(C)c3ccc(OC(C)=O)cc3n2-c2ccccc2)cc1
[1]
  Activity: 17.8
[2]
  Activity: 32.4
[2]; [29]
  Activity: 26.4
[3]
  Activity: 42
[4]
  Activity: 34.8
[5]
  Activity: 43.5
[6]
  Activity: 41
[7]
  inhibition: 33%
[8]
  Activity: 42
[9]
  Activity: 43.2
[10]
  Activity: 13.4

## CC(=O)Oc1ccc(-c2c(C)c3cc(OC(C)=O)ccc3n2Cc2ccccc2)cc1
[1]
  Activity: 22.6
[2]
  Activity: 34.7
[2]; [29]
  Activity: 30.7
[3]
  Activity: 47.4
[4]
  Activity: 38.1
[5]
  Activity: 42.8
[6]
  Activity: 48.7
[7]
  inhibition: 17% and < 42%
[9]
  Activity: 49.9
[10]
  Activity: 13.3
[19]
  Activity: 48.2

## Cc1c(-c2ccc(O)cc2)n(-c2ccccc2)c2cc(O)ccc12
[11]
  relative binding affinity (RBA): 7.5

## Cc1c(-c2ccc(O)cc2)n(Cc2ccccc2)c2ccccc12
[11]
  relative binding affinity (RBA): 0.55

## CC(=O)Oc1ccc(-c2c(C)c3cc(OC(C)=O)ccc3n2Cc2ccc(C#N)cc2)cc1
[1]
  Activity: 15.1
[20]
  Activity: 31.5
[21]
  Activity: 30.4
[2]
  Activity: 30.5
[2]; [29]
  Activity: 20
[3]
  Activity: 48.2
[4]
  Activity: 27.4
[22]
  Activity: 34.1
[5]
  Activity: 37.9
[8]
  Activity: 43.7
[10]
  Activity: 14

## Cc1c(-c2ccc(O)cc2)n(Cc2cccc(Cl)c2)c2ccc(O)cc12
[11]
  relative binding affinity (RBA): 5.1

## Cc1c(-c2cccc(O)c2)n(Cc2ccccc2)c2ccc(O)cc12
[11]
  relative binding affinity (RBA): 3

## Cc1c(-c2ccc(O)cc2)n(CCc2ccccc2)c2ccc(O)cc12
[11]
  relative binding affinity (RBA): 2

## Cc1c(-c2ccc(O)cc2)n(C(=O)c2ccccc2)c2ccc(O)cc12
[11]
  relative binding affinity (RBA): 2.4

## Cc1c(-c2ccc(O)cc2)n(Cc2ccc(C#N)cc2)c2ccc(O)cc12
[11]
  relative binding affinity (RBA): 14
[23]
  T/C: 17.3 ×10^4 per dish
[24]
  T/C: 10.5 ×10^4 per dish
[25]
  T/C: 1.3 ×10^4 per dish
[26]
  T/C: 11 ×10^4 per dish
[27]
  T/C: 7.8 ×10^4 per dish
[28]
  T/C: 10.5 ×10^4 per dish

## Cc1c(-c2ccc(O)cc2)n(Cc2ccccc2)c2cc(O)ccc12
[11]
  relative binding affinity (RBA): 11

## Cc1cccc(Cn2c(-c3ccc(O)cc3)c(C)c3cc(O)ccc32)c1
[11]
  relative binding affinity (RBA): 6.6
